Bioassay records as filed in PubChem.
PRMT1 inh: PRMT1 methyltransferase inhibitors, primary screen, biochemical, fluorescence polarization; recombinant PRMT1, activity-based probe fluorescence polarization; inhibition, % at 2.79 µM; 1.3% of 370,000 active;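 active = inhibition above about 21% made by adding two undisclosed values, limit read from the data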
PAD4 FP inh: human PAD4 inhibitors, primary screen, biochemical, fluorescence polarization, 1536-well format. Protein-arginine deiminase type-4 (Homo sapiens), Q9UM07. recombinant PAD4, RCA probe fluorescence polarization. inhibition, % at 6.36 µM. 0.41% of 330,000 active. AID 485272, 2010;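 active = percent inhibition above a cutoff equal to the mean of all tested compounds plus 3 SD, cut at about 15% in these data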;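 also: 0% = PAD4 with RCA probe and DMSO and 100% = probe without PAD4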
Target sequence (Q9UM07 whole entry, looked up): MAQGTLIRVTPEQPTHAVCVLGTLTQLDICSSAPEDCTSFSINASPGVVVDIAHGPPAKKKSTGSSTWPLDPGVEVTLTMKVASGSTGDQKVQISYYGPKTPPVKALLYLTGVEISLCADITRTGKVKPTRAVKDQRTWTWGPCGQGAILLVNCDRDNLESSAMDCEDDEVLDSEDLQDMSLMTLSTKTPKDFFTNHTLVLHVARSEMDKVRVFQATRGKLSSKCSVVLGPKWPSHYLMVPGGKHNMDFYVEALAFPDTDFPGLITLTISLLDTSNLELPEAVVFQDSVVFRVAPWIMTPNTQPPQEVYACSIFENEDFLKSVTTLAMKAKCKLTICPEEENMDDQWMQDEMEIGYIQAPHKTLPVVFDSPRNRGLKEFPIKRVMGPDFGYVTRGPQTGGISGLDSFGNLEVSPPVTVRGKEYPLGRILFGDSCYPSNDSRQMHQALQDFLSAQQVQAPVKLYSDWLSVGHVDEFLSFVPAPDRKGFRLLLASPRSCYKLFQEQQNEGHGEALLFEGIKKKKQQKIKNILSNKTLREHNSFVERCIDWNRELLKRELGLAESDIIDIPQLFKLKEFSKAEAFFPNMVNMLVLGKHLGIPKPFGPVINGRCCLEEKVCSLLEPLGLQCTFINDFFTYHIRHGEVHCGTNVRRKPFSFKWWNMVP
SIAE primary: human SIAE inhibitors, primary screen, biochemical, fluorescence polarization, FP-Rh probe, 1536-well HTS | inhibition, % at 9.66 µM | SIAE FP-Rh probe binding | Sialate O-acetylesterase (Homo sapiens), Q9HAT2 | 0.69% of 370,000 active;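 active = inhibition above a cutoff: mean of compounds within the control limits plus 3 SD of those, cut at about 17% in these data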;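 also: 0% = plate median of compound wells and 100% = probe without SIAE protein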
RBBP9 inh: human RBBP9 inhibitors, primary screen, biochemical, fluorescence polarization, FP-Rh probe, HTS; inhibition, % at 7.94 µM; Serine hydrolase RBBP9 (Homo sapiens), O75884; recombinant RBBP9; AID 1515, 2009; 0.2% of 220,000 active;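 active = inhibition above the campaign mean of all tested compounds plus 3 SD, cut at about 14% in these data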;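 also: plate controls were DMSO wells with RBBP9 for no effect and wells lacking RBBP9 protein for full effect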
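system = RBBP9 protein | input = RBBP9 at 2.5 µM in dispensed solution, before mixing | measured by = fluorescence polarization (mP), excitation 525 nm, emission 598 nm | incubation = enzyme-compound preincubation 30 min, then probe labeling 45 min, 25 °C | buffer or medium = Tris-NaCl-Pluronic buffer, pH 8.0 | compound = single dose 7.94 µM | also added = FP-Rh probe, 375 nM dispensing solution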
GSTO1 counter: inhibitors of recombinant GSTO1, primary screen, counter-screen for RBBP9 inhibitor project, biochemical, fluorescence polarization; activity-based probe fluorescence polarization; 1.1% of 300,000 active; AID 1974, 2009; inhibition, % at 5.96 µM;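 active = inhibition above the campaign mean inhibition plus 3 SD, cut at about 35% in these data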;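 also: 0% = GSTO1-1 with DMSO and 100% = wells lacking GSTO1-1 enzyme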
RBBP9 confirm: human RBBP9 inhibitors, retest, confirmation, biochemical, fluorescence polarization, FP-Rh probe, triplicate; shares compounds with RBBP9 inh; recombinant RBBP9; inhibition, % at 7.94 µM; 36% of 410 active;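 active = inhibition above the hit cutoff derived for the primary screen, cut at about 15% in these data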;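 also: 0% = RBBP9 with DMSO and 100% = wells lacking RBBP9 protein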
* marks the source's active call; other numbers are inactive results; . = no result shown. Shown are actives, neighbours in structure and some others; about 2.7% of the full set was active somewhere.

SMILES	PRMT1 inh	PAD4 FP inh	SIAE primary	RBBP9 inh	GSTO1 counter	RBBP9 confirm
COc1ccc(S[C@]2(C(=O)N3CCCC3)CC(=O)N(C(=O)Nc3ccc(C)c(Cl)c3)[C@@H]2c2ccc(OC)cc2)cc1	3	.	-2	.	.	.
CC(Cn1cnc2ccccc21)C(=O)O (centres undefined)	-3	3	-4	15*	3	7
CC1CCCCC1NC(=O)c1ccc(S(=O)(=O)NCc2ccco2)cc1 (centres undefined)	-2	8	5	18*	3	1
CCN=c1scc(C)n1/N=C/c1ccc(O)c(O)c1O	60*	3	9	34*	69*	61*
Cc1ccc(CCP(=O)(O)CN2CCOCC2)cn1	-3	-3	-4	18*	6	-2
O=[N+]([O-])c1c(NCCCO)cc(Sc2nc3ccccc3s2)c2nonc12	.	-6	.	17*	31	23*
Cc1ccc(NC(=O)c2sc(Cl)nc2C)c(C)c1	-4	-1	2	-8	4	.
CCOc1ccc(NC(=O)NCc2ccco2)cc1	2	0	1	-11	-1	.
O=C(Nc1nnc(C2=COCCO2)o1)c1ccc(Cc2ccccc2)cc1	0	2	5	17*	3	5
Cc1c(O)ccc(C(=O)CN2CCN(Cc3ccc4c(c3)OCO4)CC2)c1O	4	-4	3	68*	6	8
Cc1cccc2cc(CN(CCCN(C)C)C(=S)NCCc3ccccc3)c(=O)[nH]c12	-2	1	2	17*	4	27*
Cc1cc(O)ccc1Nc1nc2ccccc2nc1Nc1ccc(O)cc1C	11	-2	20*	21*	32	11
CC(C)(C)c1ccc(NC(=O)COC(=O)C2=COCCO2)cc1	-2	-1	-3	-9	-6	.
Cc1ccc(C2CC(c3cccs3)=NN2C(=O)CSc2nc3ccccc3o2)cc1 (centres undefined)	-1	-1	-3	-14	-6	.
CC(=O)Nc1cccc(-c2csc(NCc3ccccc3)n2)c1	3	3	1	15*	-8	1
Cc1oc(=O)c(NC(=O)c2ccccc2)cc1C(N)=O	2	-1	4	13	0	.
COc1cc2[nH]c(=S)nc(Nc3ccc(NC(C)=O)cc3)c2cc1OC	14	-3	15	29*	13	52*
CCOc1ccc(S(=O)(=O)Nc2nc3ccccc3nc2Nc2ccc(N3CCOCC3)cc2)cc1	12	9	6	17*	23	11
CNC(=O)c1[nH]nc2c1CCc1ccccc1-2	0	1	0	.	10	.
Cc1ccc2c(c1)sc1nncn12	3	.	5	.	.	.
Cc1ccc(NC2c3ncccc3C(=O)N2c2ccccc2C)cc1C (centres undefined)	18	6	1	18*	5	24*
O=C(CN1CCNCC1)Nc1ccc(Oc2ccccc2)cc1	-3	-1	-4	15*	4	24*
Cc1c(C(=O)N(C)CCC#N)oc2ccc(S(=O)(=O)N3CC(C)CC(C)C3)cc12 (centres undefined)	1	-3	1	.	-2	.
CCCS(=O)(=O)Nc1ccc2cn[nH]c2c1	0	0	4	17*	-3	-1
Cc1ccn2c(Nc3ccc4c(c3)OCO4)c(-c3ccc(O)cc3)nc2c1	6	-4	9	17*	2	28*
SMILES	PRMT1 inh	PAD4 FP inh	SIAE primary	RBBP9 inh	GSTO1 counter	RBBP9 confirm
COC(=O)CNC(=O)CSc1ccccn1	5	1	-5	6	12	.
Cc1nc2sc(C(c3ccccc3)N3CC(C)OC(C)C3)c(O)n2n1 (centres undefined)	0	4	-4	-7	6	.
COc1ccc(C(=O)Nc2ccc3c(c2)OCCO3)cc1	2	-20	-1	2	8	.
CCC(=O)NC1=C(Cl)C(=O)C(NC(=O)CC)=C(Cl)C1=O	90*	.	7	59*	.	65*
CCOc1ccccc1C(=O)OCC(=O)Nc1ccc(N2CCCCC2)cc1	-2	-7	6	-3	2	.
CC1CC(C)CN(C(=O)CN2CCN(Cc3ccc(Cl)cc3)C2=O)C1 (centres undefined)	-4	-2	7	-4	10	.
C[C@H]1CN([C@@H](C)CO)C(=O)c2cccc(NC(=O)c3ccncc3)c2O[C@H]1CN(C)C(=O)Nc1ccccc1	1	1	1	.	.	.
CCCC(=O)n1nc(-c2ccc(C)cc2)nc1NCc1ccco1	-3	0	8	17*	8	9
CC(C)=NOC(=O)c1c(C)noc1-c1snnc1C	2	2	0	18*	-7	4
CCOC(=O)c1nc2sc3c(c2c(=O)[nH]1)CCC(C)C3 (centres undefined)	-4	1	-3	16*	-8	1
N#C/C(=C\c1ccc(C#N)cc1)C(=O)N1CCCC1	.	0	.	0	8	.
Cn1c2ccccc2c2cc(/C=N/NC(=O)c3cc(O)cc(O)c3)ccc21	2	-4	-22	.	-35	.
COc1ccc2c(c1)Sc1ccccc1N2	16	.	1	16*	.	30*
O=C(COC(=O)/C=C/c1ccc(Cl)cc1)NCCc1ccccc1	-1	2	10	17*	1	-1
CCCNC(=O)c1csc2c1CCCCC2	2	-7	4	0	2	.
COCCNCC(=O)Nc1ccc(C)c(S(=O)(=O)N2CCCCC2)c1	4	-6	1	1	4	.
CC(=O)c1ccc(NC(=O)c2cnn3c(C(F)F)cc(C4CC4)nc23)cc1	0	-3	-10	8	2	.
CCN(CC)CCNC(=O)c1ccc2c(=O)n(C3CCCC3)c(=S)[nH]c2c1	-1	0	5	-1	10	.
Cc1cc(NS(=O)(=O)c2ccc(NC(=O)CSc3nnc(-c4ccc(Cl)cc4)n3Cc3ccco3)cc2)nc(C)n1	1	.	3	.	.	.
COc1ccc2c(c1)CC(C1(O)C(=O)Nc3ccccc31)C2=O (centres undefined)	2	-1	-11	19*	3	2
Cc1[nH]c2ccccc2c1C(=O)COC(=O)c1ccc[n+]([O-])c1	-2	-2	-1	16*	-9	0
Cc1nc2cc(NC(=O)N(C)c3ccc4ccccc4c3)ccc2o1	21	-10	10	16*	7	5
CCOc1ccc(S(=O)(=O)Nc2ccc(Cl)cn2)c(C)c1C	2	-1	-5	17*	3	3
